The results in this text go back to ChEMBL document CHEMBL1125107, “Cephalosporin 3'-quinolone esters with a dual mode of action” (J Med Chem, 1990).

≈ marks a conversion by molar mass, not a printed value.

What all share (format): functional
The subject of test [1] is Pseudomonas aeruginosa. Nature of the test: Evaluated for the minimum inhibitory concentration against Pseudomonas aeruginosa ATCC 27853. The method in brief:
(§1)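 MIC by serial 2-fold dilution in Mueller-Hinton broth; results given as minimum inhibitory concentrations (nmol/mL).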

In test [2] the test system is Pseudomonas aeruginosa. Briefly: Evaluated for the minimum inhibitory concentration against Pseudomonas aeruginosa 18S/H ( Class Id beta-lactamase overproducer). The method in brief:
as §1

In test [3] the test system is Proteus vulgaris. Nature of the test: Minimum inhibitory concentration against Proteus vulgaris 1028 BC (Class Ic beta-lactamase overproducer). The method in brief:
(§2)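 Broth MIC determination: serial 2-fold dilutions in Mueller-Hinton broth by standard methodology; the lowest concentration inhibiting growth is reported as the MIC, in nmol/mL.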

The test system of test [4] is Streptococcus pneumoniae. Nature of the test: Minimum inhibitory concentration against Streptococcus pneumoniae 6301. The essentials: as §2
The subject of test [5] is Streptococcus pyogenes. Nature of the test: Minimum inhibitory concentration against Streptococcus pyogenes 4. The essentials:
as §2

Test [6] has as its system Staphylococcus aureus. Briefly: Minimum inhibitory concentration against Staphylococcus aureus 95 (Methicillin-resistant, high-level beta-lactamase producer). The essentials:
(§3)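 Serial 2-fold broth dilution in Mueller-Hinton broth, run by standard methodology; read-out is the minimum inhibitory concentration (MIC).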

Test [7] concerns Pseudomonas aeruginosa. Nature of the test: Minimum inhibitory concentration against Pseudomonas aeruginosa ATCC 27853. The essentials:
as §2

In test [8] the test system is Proteus vulgaris. Nature of the test: Evaluated for the minimum inhibitory concentration against Proteus vulgaris 1028 BC (Class Ic beta-lactamase overproducer. The essentials: as §1
Test [9] concerns Pseudomonas aeruginosa. Briefly: Evaluated for the minimum inhibitory concentration against Pseudomonas aeruginosa 18S/H (Class Id beta-lactamase overproducer). The essentials:
as §1

Test [10] concerns Staphylococcus aureus. Nature of the test: Evaluated for the minimum inhibitory concentration against Staphylococcus aureus 1059B ( inducible, high level beta-lactamase producer). The method in brief:
as §3

Test [11] relates to Escherichia coli. Briefly: Evaluated for in Vitro activity against Escherichia coli DC-O. The method in brief:
as §1

The test system of another test is Micrococcus luteus. Nature of the test: Evaluated for in Vitro activity against Micrococcus luteus PCI. The method in brief: as §1
Test [12] concerns Streptococcus pneumoniae. Briefly: Evaluated for in Vitro activity against Streptococcus pneumoniae 6301. The essentials: as §1
The next test concerns Proteus mirabilis. Briefly: In vitro antibacterial activity was determined against Proteus mirabilis 90. The essentials:
as §1

Test [13] relates to Staphylococcus aureus. Nature of the test: In vitro antibacterial activity was determined against Staphylococcus aureus 1059B ( inducible, high level beta-lactamase producer). The essentials: as §2
In test [14] the test system is Streptococcus pneumoniae. Nature of the test: In vitro antibacterial activity was determined against Streptococcus pneumoniae 6301. The method in brief:
as §2

Test [15] has as its system Streptococcus pyogenes. Briefly: In vitro antibacterial activity was determined against Streptococcus pyogenes 4. The method in brief: as §2
Test [16] has as its system Escherichia coli. Briefly: Evaluated for the minimum inhibitory concentration against Escherichia coli UB 1005. The method in brief: as §1
For test [17], the system named is Escherichia coli. Nature of the test: Evaluated for the in vivo activity in mice against Escherichia coli 257.
For test [18], the system named is Streptococcus pyogenes. Nature of the test: Evaluated for the in vivo activity in mice against streptococcus pyogenes 4.
A further test concerns Citrobacter freundii. Nature of the test: In vitro antibacterial activity was determined against Citrobacter freundii BS-16. The essentials: as §1
Test [19] concerns Enterobacter cloacae. Nature of the test: In vitro antibacterial activity was determined against Enterobacter cloacae P99 (Class Ia beta-lactamase overproducer). The essentials: as §1
The test system of test [20] is Escherichia coli. Nature of the test: In vitro antibacterial activity was determined against Escherichia coli TEM-1 (TEM-1 (class IIIa) beta-lactamase producer). The essentials:
as §1

Test [21] deals with Proteus vulgaris. Briefly: In vitro antibacterial activity was determined against Proteus vulgaris 1028 BC (Class Ic beta-lactamase overproducer. The essentials: as §1
In another test the test system is Serratia marcescens. Briefly: In vitro antibacterial activity was determined against Serratia marcescens 1071. The method in brief: as §2
The test system of test [22] is Staphylococcus aureus. Briefly: In vitro antibacterial activity was determined against Staphylococcus aureus 1059B (inducible, high level beta-lactamase producer). The method in brief: as §3
The test system of test [23] is Staphylococcus aureus. Briefly: In vitro antibacterial activity was determined against Staphylococcus aureus ATCC 29213 (inducible, low level beta-lactamase producer). The essentials:
as §3

Test [24] concerns Pseudomonas aeruginosa. Nature of the test: In vitro antibacterial activity was determined against Pseudomonas aeruginosa 18S/H (Class Id beta-lactamase overproducer). The method in brief: as §2
The subject of another test is Enterococcus faecalis. Briefly: In vitro antibacterial activity was determined against Enterococcus faecalis ATCC 29212. The method in brief: as §1
The test system of test [25] is Staphylococcus aureus. Nature of the test: In vitro antibacterial activity was determined against Staphylococcus aureus 95 (Methicillin-resistant, high-level beta-lactamase producer). The essentials: as §3
Test [26] concerns Escherichia coli. Nature of the test: Evaluated for the minimum inhibitory concentration against Escherichia coli TEM-1. The essentials: as §3
The test system of test [27] is Enterobacter cloacae. Nature of the test: Evaluated for the minimum inhibitory concentration against Enterobacter cloacae P99. The essentials:
as §3

Test [28] deals with Proteus vulgaris. Nature of the test: Evaluated for the minimum inhibitory concentration against Proteus vulgaris 1028 BC. The essentials:
as §3

Usually MIC stands for the least concentration at which growth counts as inhibited. Low readings indicate inhibition by little substance, high ones a need for much substance. On to `CCN1CCN(C(=O)NC(C(=O)N[C@@H]2C(=O)N3C(C(=O)O)=C(COC(=O)c4cn(CC)c5cc(N6CCSCC6)c(F)cc5c4=O)CSC23)c2ccccc2)C(=O)C1=O` (stereo partly specified), for which the MIC was found to be 64 µg/mL (≈ 75.3 µM) with Pseudomonas aeruginosa [1]; 32 µg/mL (≈ 37.7 µM) against Pseudomonas aeruginosa [2]; 64 µg/mL (≈ 75.3 µM) with Proteus vulgaris [3]; 0.125 µg/mL (≈ 0.147 µM) in the test with Streptococcus pneumoniae [4]; 0.016 µg/mL (≈ 0.0188 µM) in the test on Streptococcus pyogenes [5]; 1 µg/mL (≈ 1.18 µM) in the test with Staphylococcus aureus [6].
For `CCn1cc(C(=O)OCC2=C(C(=O)O)N3C(=O)[C@@H](NC(=O)/C(=N/OC)c4csc(N)n4)C3SC2)c(=O)c2cc3c(cc21)OCO3` (stereo partly specified), the MIC in the test on Pseudomonas aeruginosa [7] was found to be 128 µg/mL (≈ 195 µM); against Proteus vulgaris [8], 0.25 µg/mL (≈ 0.381 µM); against Pseudomonas aeruginosa [9] it was 16 µg/mL (≈ 24.4 µM); with Staphylococcus aureus [6], 4 µg/mL (≈ 6.09 µM).
On to `CN1CCN(c2c(F)cc3c(=O)c(C(=O)OCC4=C(C(=O)O)N5C(=O)[C@@H](NC(=O)/C(=N/OC(C)(C)C(=O)O)c6csc(N)n6)C5SC4)cn(CCF)c3c2F)CC1` (stereo partly specified), for which the minimum inhibitory concentration (MIC) against Pseudomonas aeruginosa [7] was 8 µg/mL (≈ 9.56 µM); in the test with Proteus vulgaris [8] it was 0.5 µg/mL (≈ 0.597 µM); against Pseudomonas aeruginosa [9], > 128 µg/mL; against Streptococcus pneumoniae [4] it was 0.5 µg/mL (≈ 0.597 µM); in the test on Streptococcus pyogenes [5], 0.5 µg/mL (≈ 0.597 µM); in the test with Staphylococcus aureus [6], 4 µg/mL (≈ 4.78 µM).
In the case of `CCn1cc(C(=O)OCC2=C(C(=O)O)N3C(=O)[C@@H](NC(=O)COc4ccccc4)C3SC2)c(=O)c2cc(F)c(N3CCSCC3)cc21` (stereo partly specified), the MIC against Pseudomonas aeruginosa [7] was 128 µg/mL (≈ 187 µM); against Proteus vulgaris [3], 1 µg/mL (≈ 1.46 µM); in the test on Pseudomonas aeruginosa [9] it was 64 µg/mL (≈ 93.7 µM); against Streptococcus pneumoniae [4] it was 2 µg/mL (≈ 2.93 µM); against Streptococcus pyogenes [5] it was 4 µg/mL (≈ 5.86 µM); in the test with Staphylococcus aureus [10], 0.25 µg/mL (≈ 0.366 µM). The same compound showed an MIC against Staphylococcus aureus [6] of 0.5 µg/mL (≈ 0.732 µM).
For the compound `CO/N=C(/C(=O)N[C@@H]1C(=O)N2C(C(=O)O)=C(CO)CSC12)c1csc(N)n1` (stereo partly specified), the minimal inhibitory concentration (MIC) worked out at 0.597 µM (≈ 0.247 µg/mL) against Escherichia coli [11], 0.597 µM (≈ 0.247 µg/mL) against Micrococcus luteus and 0.0746 µM (≈ 0.0308 µg/mL) against Streptococcus pneumoniae [12].
`CCn1cc(C(=O)OCC2=C(C(=O)O)N3C(=O)[C@@H](NC(=O)/C(=N/OC)c4csc(N)n4)C3SC2)c(=O)c2ccc(C)nc21` (stereo partly specified): the MIC in the test on Pseudomonas aeruginosa [7] is > 128 µg/mL; against Proteus vulgaris [3], 4 µg/mL (≈ 6.37 µM); in the test with Pseudomonas aeruginosa [9] it was 64 µg/mL (≈ 102 µM); against Staphylococcus aureus [6], 8 µg/mL (≈ 12.7 µM).
On to `CCn1cc(C(=O)OCC2=C(C(=O)O)N3C(=O)[C@@H](NC(=O)COc4ccccc4)C3SC2)c(=O)c2ccc(C)nc21` (stereo partly specified), for which the MIC is 32 µg/mL (≈ 55.3 µM) in the test on Proteus mirabilis, 0.5 µg/mL (≈ 0.864 µM) against Staphylococcus aureus [13], < 0.008 µg/mL against Streptococcus pneumoniae [14] and 0.063 µg/mL (≈ 0.109 µM) against Streptococcus pyogenes [15].
One may read the ED50 as the dose that gives a 50% effect, or the effect in half of the subjects. Higher therefore signals a need for a large dose. For the compound `CO/N=C(\C(=O)N[C@@H]1C(=O)N2C(C(=O)O)=C(COC(C)=O)CS[C@H]12)c1csc(N)n1` [CEFOTAXIME], the MIC against Escherichia coli [16] is 0.06 µg/mL (≈ 0.132 µM); against Pseudomonas aeruginosa [7], 64 µg/mL (≈ 141 µM); in the test on Proteus vulgaris [8] it was 16 µg/mL (≈ 35.1 µM); with Pseudomonas aeruginosa [9], 128 µg/mL (≈ 281 µM); against Streptococcus pneumoniae [4], 0.016 µg/mL (≈ 0.0351 µM); against Streptococcus pyogenes [5] it was < 0.008 µg/mL. This compound gave an MIC against Staphylococcus aureus [6] of 32 µg/mL (≈ 70.3 µM). The values for the ED50 in the test with Escherichia coli [17] and in the test with Streptococcus pyogenes [18] were 1.7 mg/kg and 5.2 mg/kg, respectively.
As for `CCn1cc(C(=O)O)c(=O)c2cc(F)c(-n3cccc3)cc21` [IRLOXACIN], the MIC worked out at 64 µg/mL (≈ 213 µM) in the test on Citrobacter freundii; 0.5 µg/mL (≈ 1.67 µM) in the test on Enterobacter cloacae [19]; 1 µg/mL (≈ 3.33 µM) in the test on Escherichia coli [20]; 64 µg/mL (≈ 213 µM) against Proteus mirabilis; 0.5 µg/mL (≈ 1.67 µM) against Proteus vulgaris [21]; 0.5 µg/mL (≈ 1.67 µM) with Serratia marcescens. Moreover, the minimal inhibitory concentration (MIC) is 0.125 µg/mL (≈ 0.416 µM) in the test with Staphylococcus aureus [22]; 0.125 µg/mL (≈ 0.416 µM) against Staphylococcus aureus [23]; 16 µg/mL (≈ 53.3 µM) against Streptococcus pneumoniae [14]; > 128 µg/mL in the test with Streptococcus pyogenes [15]; 64 µg/mL (≈ 213 µM) in the test with Pseudomonas aeruginosa [24]; 2 µg/mL (≈ 6.66 µM) in the test on Enterococcus faecalis. Moreover, the minimal inhibitory concentration (MIC) against Staphylococcus aureus [25] turned out to be 0.125 µg/mL (≈ 0.416 µM).
Take `CCn1cc(C(=O)O)c(=O)c2ccc(C)nc21` [NALIDIXIC ACID]: the MIC in the test on Escherichia coli [26] was determined as 4 µg/mL (≈ 17.2 µM); with Pseudomonas aeruginosa [7] it was 128 µg/mL (≈ 551 µM); with Proteus vulgaris [3], 2 µg/mL (≈ 8.61 µM); in the test with Pseudomonas aeruginosa [9] it was 32 µg/mL (≈ 138 µM); in the test with Streptococcus pneumoniae [4], 128 µg/mL (≈ 551 µM); against Streptococcus pyogenes [5] it was 128 µg/mL (≈ 551 µM). The same compound came in with an MIC in the test on Staphylococcus aureus [6] of 8 µg/mL (≈ 34.4 µM).
Regarding `CCn1cc(C(=O)O)c(=O)c2cc3c(cc21)OCO3` [OXOLINIC ACID], the MIC was 0.5 µg/mL (≈ 1.91 µM) against Enterobacter cloacae [27]; 0.25 µg/mL (≈ 0.957 µM) in the test with Escherichia coli [26]; 0.063 µg/mL (≈ 0.241 µM) in the test on Proteus vulgaris [28]; 4 µg/mL (≈ 15.3 µM) in the test on Pseudomonas aeruginosa [2]; 64 µg/mL (≈ 245 µM) in the test with Pseudomonas aeruginosa [7]; > 128 µg/mL in the test on Streptococcus pneumoniae [4]. The MIC with Streptococcus pyogenes [5] was > 128 µg/mL; in the test on Staphylococcus aureus [6], 2 µg/mL (≈ 7.66 µM).
